Assay results as given in article PMC12506886 (RSC Advances, 2025).
Like-named read-outs stand apart in the source and are kept apart here.

Experiments:
[1] = system: A549 (human lung cancer) cells; assay: MTT antiproliferative assay, A549 cells; format: cell-based; conditions: read-out: IC50 A549
Procedure, shortened: (§1)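 Cancer cells were grown in RPMI 1640 with 10% FBS and 1% penicillin–streptomycin at 37 °C in humidified CO2. They were harvested with trypsin/EDTA and seeded at 8 × 10^3 cells per well. Cells were exposed to a concentration series in triplicate, with untreated wells as controls, for 72 h. MTT was then added for 4 h at 37 °C and formazan dissolved in DMSO (10 min, 37 °C, dark). Absorbance was read at 490 nm. IC50 is mean ± SD of 3–4 independent experiments.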

[2] = system: SW480 (human colon cancer) cells; assay: MTT antiproliferative assay, SW480 cells; format: cell-based; conditions: read-out: IC50 SW480
Procedure, shortened: as §1

[3] = system: MRC-5 (human fetal lung fibroblast cells); assay: MTT cytotoxicity assay, MRC-5 normal cells; format: cell-based; conditions: MRC5, 72 h, read-out: IC50 MRC-5
Procedure, shortened: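 Human fetal lung fibroblasts were harvested with trypsin/EDTA and seeded at 8 × 10^3 cells per well. They were treated in triplicate with a concentration series for 72 h, with untreated wells as controls. MTT was added for 4 h at 37 °C and formazan dissolved in DMSO. Absorbance was read at 490 nm. IC50 is mean ± SD of three independent replicates.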

[4] = system: A549 cells; conditions: read-out: IC50 (A549); cited from earlier work
[5] = system: A549 cells; assay: Cell cycle analysis by PI staining and flow cytometry; format: cell-based, human; conditions: A549, 16.1 μM
Procedure, shortened: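 A549 cells (5 × 10^4) were pre-cultured for 16 h in high-glucose DMEM, then treated with 16.1 μM test compound for 24 h and 48 h. Cells were harvested with 0.25% trypsin, washed in PBS, and stained with propidium iodide plus 1 U RNase A. DNA content was measured by flow cytometry. Values are mean ± SD of three independent experiments, compared with control by one-way ANOVA and Tukey's test.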

[6] = system: A549 cells; assay: Annexin V-FITC/PI apoptosis assay by flow cytometry; format: cell-based, human; conditions: A549, 16.1 μM
Procedure, shortened: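 A549 cells (1 × 10^5) were pre-cultured for 16 h, then exposed to 16.1 μM test compound for 24 h and 48 h. Cells were washed with PBS and 1× binding buffer, then stained with Annexin V-FITC for 15 min. After a further wash, PI was added in binding buffer and apoptosis rates were read by flow cytometry. Values are mean ± SD of three independent experiments, compared with untreated controls by one-way ANOVA and Tukey's test.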

[7] = MTT, 72 h, mean ± SD of 3–4 independent replicates

Row | IC50 ([1]; Homo sapiens, A549, 72 h) [µM] | IC50 ([2]; Homo sapiens, SW480, 72 h) [µM] | Compound | further results
1 | 22.2 ± 4 | 30.4 ± 3.6 | COc1cc(-c2nc3ccccc3n2Cc2cn(CC(=O)Nc3ccccc3Cl)nn2)cc(OC)c1OC [Compound 9e, N-(2-Chlorophenyl)-2-(4-((2-(3,4,5-trimethoxyphenyl)-1H-benzo[d]imidazol-1-yl)methyl)-1H-1,2,3-triazol-1-yl)acetamide] | IC50 [3]: 105 ± 7.1 µM
2 |  |  | COc1cc(-c2nc3ccc(C)cc3[nH]2)cc(OC)c1OC [Compound I, 6-methyl-2-(3,4,5-trimethoxyphenyl)-1H-benzo[d]imidazole] | IC50 [4]: 39.4 µM
3 | 57.6 ± 5.7 | 68.1 ± 2.2 | COc1ccc(NC(=O)Cn2cc(Cn3c(-c4cc(OC)c(OC)c(OC)c4)nc4ccccc43)nn2)cc1 [Compound 9j, N-(4-Methoxyphenyl)-2-(4-((2-(3,4,5-trimethoxyphenyl)-1H-benzo[d]imidazol-1-yl)methyl)-1H-1,2,3-triazol-1-yl)acetamide] | 
4 |  |  | N-(2-Nitrophenyl)-2-(4-((2-(3,4,5-trimethoxyphenyl)-1H-benzo[d]imidazol-1-yl)methyl)-1H-1,2,3-triazol-1-yl)acetamide [Compound 9c] | IC50 [1, 7]: 23.5 ± 3.6 µM; IC50 [2, 7]: 22.5 ± 3.9 µM
5 | 32.5 ± 4.2 | 43.8 ± 2.5 | COc1cc(-c2nc3ccccc3n2Cc2cn(CC(=O)Nc3ccccc3[N+](=O)[O-])nn2)cc(OC)c1OC [Compound 9h, N-(2-Nitrophenyl)-2-(4-((2-(3,4,5-trimethoxyphenyl)-1H-benzo[d]imidazol-1-yl)methyl)-1H-1,2,3-triazol-1-yl)acetamide] | 
6 | 0.46 ± 0.02 | 0.59 ± 0.07 | COc1cccc2c1C(=O)c1c(O)c3c(c(O)c1C2=O)C[C@@](O)(C(=O)CO)C[C@@H]3O[C@H]1C[C@H](N)[C@H](O)[C@H](C)O1 [Doxorubicin, reference compound] | IC50 [3]: 0.39 ± 0.06 µM
7 | 47.9 ± 2.7 | 72.3 ± 5.3 | COc1cc(-c2nc3ccccc3n2Cc2cn(CC(=O)NCc3ccccc3)nn2)cc(OC)c1OC [Compound 9m, N-Benzyl-2-(4-((2-(3,4,5-trimethoxyphenyl)-1H-benzo[d]imidazol-1-yl)methyl)-1H-1,2,3-triazol-1-yl)acetamide] | 
8 | 50.3 ± 6.7 | 65.3 ± 1 | CCc1ccc(NC(=O)Cn2cc(Cn3c(-c4cc(OC)c(OC)c(OC)c4)nc4ccccc43)nn2)cc1 [Compound 9l, N-(4-Ethylphenyl)-2-(4-((2-(3,4,5-trimethoxyphenyl)-1H-benzo[d]imidazol-1-yl)methyl)-1H-1,2,3-triazol-1-yl)acetamide] | 
9 | 16.1 ± 1.1 | 19.7 ± 2.7 | COc1ccc(NC(=O)Cn2cc(Cn3c(-c4cc(OC)c(OC)c(OC)c4)nc4ccccc43)nn2)c(OC)c1 [Compound 9f, N-(2,4-Dimethoxyphenyl)-2-(4-((2-(3,4,5-trimethoxyphenyl)-1H-benzo[d]imidazol-1-yl)methyl)-1H-1,2,3-triazol-1-yl)acetamide] | IC50 [3]: 121 ± 6.7 µM; changes in the number of cells in the cell cycle phases compared to control ([5]; 24 h): not significant; number of cells in the G2/M phase ([5]; 48 h, non-significant decrease): 12.05%; number of cells in the S phase ([5]; 48 h, p < 0.001 vs control): 33.04%; number of cells in the G0/G1 phase ([5]; 48 h, p < 0.01 vs control): 54.91%; rate of early apoptosis (Q3) ([6]; 24 h): 3.79%; rate of late apoptosis (Q2) ([6]; 24 h): 1.63%; rate of early apoptosis (Q3) ([6]; 48 h): 12.2%; rate of late apoptosis (Q2) ([6]; 48 h): 4.01%
10 | 67.4 ± 3.4 | 77.2 ± 3.2 | COc1cc(-c2nc3ccccc3n2Cc2cn(CC(=O)Nc3ccc(C)cc3)nn2)cc(OC)c1OC [Compound 9a, N-(p-Tolyl)-2-(4-((2-(3,4,5-trimethoxyphenyl)-1H-benzo[d]imidazol-1-yl)methyl)-1H-1,2,3-triazol-1-yl)acetamide] | 
11 | 37.9 ± 0.14 | 53.5 ± 6.4 | COc1cc(-c2nc3ccccc3n2Cc2cn(CC(=O)Nc3cccc(C)c3C)nn2)cc(OC)c1OC [Compound 9k, N-(2,3-Dimethylphenyl)-2-(4-((2-(3,4,5-trimethoxyphenyl)-1H-benzo[d]imidazol-1-yl)methyl)-1H-1,2,3-triazol-1-yl)acetamide] | 
12 | 29.3 ± 6.6 | 51.5 ± 4.6 | COc1cc(-c2nc3ccccc3n2Cc2cn(CC(=O)Nc3ccc(C)cc3C)nn2)cc(OC)c1OC [Compound 9i, N-(2,4-Dimethylphenyl)-2-(4-((2-(3,4,5-trimethoxyphenyl)-1H-benzo[d]imidazol-1-yl)methyl)-1H-1,2,3-triazol-1-yl)acetamide] | 
13 |  |  | N.N.[Cl][Pt][Cl] [Cisplatin, reference compound] | IC50 [1, 7]: 7.4 ± 1.6 µM
14 | > 200 | > 200 | COc1cc(-c2nc3ccccc3n2Cc2cn(CC(=O)Nc3ccc(Br)cc3)nn2)cc(OC)c1OC [Compound 9d, N-(4-Bromophenyl)-2-(4-((2-(3,4,5-trimethoxyphenyl)-1H-benzo[d]imidazol-1-yl)methyl)-1H-1,2,3-triazol-1-yl)acetamide] | 
15 | 114 ± 5 | 158 ± 7.8 | COc1cc(-c2nc3ccccc3n2Cc2cn(CC(=O)Nc3ccccc3)nn2)cc(OC)c1OC [Compound 9b, N-Phenyl-2-(4-((2-(3,4,5-trimethoxyphenyl)-1H-benzo[d]imidazol-1-yl)methyl)-1H-1,2,3-triazol-1-yl)acetamide] | 
16 | 31.5 ± 4.2 | 64.5 ± 3.3 | COc1cc(-c2nc3ccccc3n2Cc2cn(CC(=O)Nc3ccc(Cl)cc3Cl)nn2)cc(OC)c1OC [Compound 9g, N-(2,4-Dichlorophenyl)-2-(4-((2-(3,4,5-trimethoxyphenyl)-1H-benzo[d]imidazol-1-yl)methyl)-1H-1,2,3-triazol-1-yl)acetamide] | 
17 | 48.9 ± 2.2 | 62.4 ± 3.7 | COc1cc(-c2nc3ccccc3n2Cc2cn(CC(=O)Nc3ccccc3F)nn2)cc(OC)c1OC [Compound 9o, N-(2-Fluorophenyl)-2-(4-((2-(3,4,5-trimethoxyphenyl)-1H-benzo[d]imidazol-1-yl)methyl)-1H-1,2,3-triazol-1-yl)acetamide] | 
18 | 20.3 ± 2 | 34.3 ± 3.1 | COc1cc(-c2nc3ccccc3n2Cc2cn(CC(=O)Nc3cccc(Cl)c3)nn2)cc(OC)c1OC [Compound 9n, N-(3-Chlorophenyl)-2-(4-((2-(3,4,5-trimethoxyphenyl)-1H-benzo[d]imidazol-1-yl)methyl)-1H-1,2,3-triazol-1-yl)acetamide] | IC50 [3]: 124.2 ± 0.4 µM
